Values after ≈ are worked out from the molar mass of the structure shown.

Assay type in all cases: functional
The species entered for assay [1] is Oryctolagus cuniculus. Description: Antiviral activity against McIntyre strain of herpes simplex virus-1 in primary rabbit kidney cell cultures. A digest of the protocol:
(§1)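 Confluent cell monolayers in microtiter trays infected with 100 CCID50 of virus (1 CCID50 = dose infecting 50% of cultures); after 1 h adsorption, residual virus removed and cultures incubated with varying compound concentrations. Cytopathogenicity scored once complete in untreated infected controls; value is concentration reducing virus-induced cytopathogenicity by 50%, averaged over three to four separate experiments.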

The species named for assay [2] is Oryctolagus cuniculus. Description: Antiviral activity against F strain of herpes simplex virus-1 in primary rabbit kidney cell cultures. A digest of the protocol: as §1
For assay [3], the species on record is Oryctolagus cuniculus. Description: Antiviral activity against G strain of herpes simplex virus-2 in primary rabbit kidney cell cultures. A digest of the protocol: as §1
The species named for assay [4] is Oryctolagus cuniculus. Put plainly: Antiviral activity against KOS strain of herpes simplex virus-1 in primary rabbit kidney cell cultures. A digest of the protocol:
as §1

The species named for assay [5] is Oryctolagus cuniculus. Description: Antiviral activity against Vaccinia virus in primary rabbit kidney cell cultures. A digest of the protocol:
as §1

For assay [6], the species on record is Oryctolagus cuniculus. Description: Antiviral activity against 196 strain of herpes simplex virus-2 in primary rabbit kidney cell cultures. A digest of the protocol:
as §1

For assay [7], the species on record is Oryctolagus cuniculus. Description: Antiviral activity against Vesicular stomatitis virus in primary rabbit kidney cell cultures. A digest of the protocol:
as §1

The species entered for assay [8] is Oryctolagus cuniculus. Put plainly: Antiviral activity against B2006 strain of thymidine kinase deficient (TK-) herpes simplex virus-1 in primary rabbit kidney cell cultures. A digest of the protocol:
as §1

The species named for assay [9] is Oryctolagus cuniculus. Put plainly: Minimum cytotoxic concentration required to cause a microscopically detectable alteration of rabbit kidney cell morphology. A digest of the protocol: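 Cell cultures exposed to varying compound concentrations; value is concentration required to cause microscopically detectable alteration of cell morphology.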
For assay [10], the species on record is Oryctolagus cuniculus. Description: Antiviral activity against Lyons strain of herpes simplex virus-2 in primary rabbit kidney cell cultures. A digest of the protocol:
as §1

The species entered for assay [11] is Oryctolagus cuniculus. Put plainly: Antiviral activity against VMW 1837 strain of thymidine kinase deficient (TK-) herpes simplex virus-1 in primary rabbit kidney cell cultures. A digest of the protocol: as §1
Where [12] appears, read: Oryctolagus cuniculus, read-out: MIC.

With `O=c1[nH]c(=O)n([C@@H]2C[C@H](CO)[C@@H](O)C2)cc1I` (stereo in doubt; (-)), the MIC was 20 µg/mL (≈ 56.8 µM) in the assay filed under Oryctolagus cuniculus [1]; 7 µg/mL (≈ 19.9 µM) in the assay listed under Oryctolagus cuniculus [2]; 70 µg/mL (≈ 199 µM) in the assay filed under Oryctolagus cuniculus [3]; 1 µg/mL (≈ 2.84 µM) in the assay filed under Oryctolagus cuniculus [4]; above 400 µg/mL in the assay filed under Oryctolagus cuniculus [5].

Turning to `O=c1[nH]c(=O)n([C@H]2C[C@H](O)[C@@H](CO)O2)cc1I` [IDOXURIDINE], the MIC in the assay listed under Oryctolagus cuniculus [1] (setting [12]) was 0.1 µg/mL (≈ 0.282 µM); in the assay filed under Oryctolagus cuniculus [2] (setting [12]), 0.07 µg/mL (≈ 0.198 µM); in the assay filed under Oryctolagus cuniculus [3] (setting [12]), 0.4 µg/mL (≈ 1.13 µM); in the assay filed under Oryctolagus cuniculus [6] it was 2 µg/mL (≈ 5.65 µM); in the assay filed under Oryctolagus cuniculus [4] (setting [12]) it was 0.1 µg/mL (≈ 0.282 µM); in the assay listed under Oryctolagus cuniculus [7], above 400 µg/mL. Also, the MIC in the assay listed under Oryctolagus cuniculus [5] (setting [12]) is 0.2 µg/mL (≈ 0.565 µM); in the assay listed under Oryctolagus cuniculus [8] it was above 400 µg/mL; in the assay filed under Oryctolagus cuniculus [10], 1 µg/mL (≈ 2.82 µM); in the assay filed under Oryctolagus cuniculus [11] it was above 400 µg/mL. In addition, the MCC in the assay filed under Oryctolagus cuniculus [9] is above 400 µg/mL.

As for `O=c1[nH]c(=O)n([C@H]2C[C@H](O)[C@@H](CO)O2)cc1/C=C/Br` [BRIVUDINE], the MIC was 0.025 µg/mL (≈ 0.075 µM) in the assay listed under Oryctolagus cuniculus [1] (setting [12]); 0.02 µg/mL (≈ 0.06 µM) in the assay filed under Oryctolagus cuniculus [2] (setting [12]); 2 µg/mL (≈ 6 µM) in the assay filed under Oryctolagus cuniculus [3] (setting [12]); 70 µg/mL (≈ 210 µM) in the assay filed under Oryctolagus cuniculus [6]; 0.01 µg/mL (≈ 0.03 µM) in the assay filed under Oryctolagus cuniculus [4] (setting [12]); above 400 µg/mL in the assay filed under Oryctolagus cuniculus [7]. In addition, the MIC in the assay listed under Oryctolagus cuniculus [5] (setting [12]) was 15 µg/mL (≈ 45 µM); in the assay listed under Oryctolagus cuniculus [8] it was 150 µg/mL (≈ 450 µM); in the assay listed under Oryctolagus cuniculus [10], 7 µg/mL (≈ 21 µM); in the assay listed under Oryctolagus cuniculus [11] it was above 400 µg/mL. Moreover, the MCC in the assay filed under Oryctolagus cuniculus [9] is above 400 µg/mL.

As for `O=c1[nH]c(=O)n([C@@H]2C[C@H](CO)[C@@H](O)C2)cc1I` (stereo in doubt; (+)), the MIC in the assay filed under Oryctolagus cuniculus [1] was 0.2 µg/mL (≈ 0.568 µM); in the assay listed under Oryctolagus cuniculus [2], 0.07 µg/mL (≈ 0.199 µM); in the assay filed under Oryctolagus cuniculus [3] it was 10 µg/mL (≈ 28.4 µM); in the assay filed under Oryctolagus cuniculus [6] it was above 400 µg/mL; in the assay filed under Oryctolagus cuniculus [4] it was 0.07 µg/mL (≈ 0.199 µM); in the assay filed under Oryctolagus cuniculus [7], above 400 µg/mL. Besides, the MIC in the assay filed under Oryctolagus cuniculus [5] was 40 µg/mL (≈ 114 µM); in the assay filed under Oryctolagus cuniculus [8], above 400 µg/mL; in the assay filed under Oryctolagus cuniculus [10], above 400 µg/mL; in the assay filed under Oryctolagus cuniculus [11], above 400 µg/mL. This molecule also showed an MCC in the assay listed under Oryctolagus cuniculus [9] above 400 µg/mL.

For the molecule `O=c1[nH]c(=O)n([C@@H]2C[C@H](CO)[C@@H](O)C2)cc1I` (racemic), the MIC in the assay listed under Oryctolagus cuniculus [1] was determined as 0.1 µg/mL (≈ 0.284 µM); in the assay filed under Oryctolagus cuniculus [2], 0.1 µg/mL (≈ 0.284 µM); in the assay filed under Oryctolagus cuniculus [3], 20 µg/mL (≈ 56.8 µM); in the assay filed under Oryctolagus cuniculus [4], 0.1 µg/mL (≈ 0.284 µM); in the assay filed under Oryctolagus cuniculus [5], 150 µg/mL (≈ 426 µM).
